Assay [1] addresses T1, Adrenergic receptor alpha-2 (Rattus norvegicus, UniProt P22086+P19328+P22909).
T1 sequence (P22086 whole entry): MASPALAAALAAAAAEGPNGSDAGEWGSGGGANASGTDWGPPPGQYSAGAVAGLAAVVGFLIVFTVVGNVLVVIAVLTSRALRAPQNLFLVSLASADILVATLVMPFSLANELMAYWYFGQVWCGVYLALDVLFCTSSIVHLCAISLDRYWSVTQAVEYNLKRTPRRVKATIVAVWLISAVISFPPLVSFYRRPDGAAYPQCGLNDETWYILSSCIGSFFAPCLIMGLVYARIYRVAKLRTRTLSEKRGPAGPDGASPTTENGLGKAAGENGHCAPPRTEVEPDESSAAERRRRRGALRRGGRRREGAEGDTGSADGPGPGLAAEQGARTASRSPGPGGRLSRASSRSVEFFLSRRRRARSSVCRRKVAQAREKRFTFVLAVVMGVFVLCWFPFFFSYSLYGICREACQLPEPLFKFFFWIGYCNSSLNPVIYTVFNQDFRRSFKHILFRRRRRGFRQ
T1 sequence (P19328 whole entry): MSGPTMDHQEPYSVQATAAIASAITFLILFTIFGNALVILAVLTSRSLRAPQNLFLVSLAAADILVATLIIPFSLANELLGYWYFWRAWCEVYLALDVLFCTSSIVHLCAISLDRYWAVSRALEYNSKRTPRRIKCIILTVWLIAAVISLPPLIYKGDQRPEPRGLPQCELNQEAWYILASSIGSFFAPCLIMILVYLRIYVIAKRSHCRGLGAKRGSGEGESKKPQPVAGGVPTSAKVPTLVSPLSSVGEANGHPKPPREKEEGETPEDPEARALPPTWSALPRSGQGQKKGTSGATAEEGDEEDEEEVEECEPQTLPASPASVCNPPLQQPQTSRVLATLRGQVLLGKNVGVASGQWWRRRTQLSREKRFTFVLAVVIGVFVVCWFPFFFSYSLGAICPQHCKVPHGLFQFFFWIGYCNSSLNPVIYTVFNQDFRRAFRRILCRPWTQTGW
T1 sequence (P22909 whole entry): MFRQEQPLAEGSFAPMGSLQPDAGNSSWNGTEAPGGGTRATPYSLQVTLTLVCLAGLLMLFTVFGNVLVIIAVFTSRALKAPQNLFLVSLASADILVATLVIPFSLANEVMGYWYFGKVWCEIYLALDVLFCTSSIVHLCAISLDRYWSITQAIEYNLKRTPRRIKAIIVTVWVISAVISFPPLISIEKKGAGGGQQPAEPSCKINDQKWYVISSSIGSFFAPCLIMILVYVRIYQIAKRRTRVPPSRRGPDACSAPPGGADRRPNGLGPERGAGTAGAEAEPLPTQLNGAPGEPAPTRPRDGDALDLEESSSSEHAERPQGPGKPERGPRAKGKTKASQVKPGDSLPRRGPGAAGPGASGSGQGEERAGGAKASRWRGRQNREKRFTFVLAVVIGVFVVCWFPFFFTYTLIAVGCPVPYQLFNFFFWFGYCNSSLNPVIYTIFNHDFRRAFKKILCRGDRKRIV
Nature of the assay: Binding affinity against alpha-2 adrenergic receptor was measured using radioligand ([3H]clonidine) binding assay. The format is protein assay.

Assay [2] in a line: Binding affinity against desipramine receptor was measured using radioligand ([3H]desipramine) binding assay. Details: species or system Rattus norvegicus.
A short description of assay [3]: Binding affinity against histamine receptor was measured using radioligand ([3H]-pyrilamine) binding assay.
Assay [4] is filed under the species Mus musculus. Nature of the assay: Compound was tested for inhibition of norepinephrine lethality in mouse. The format is functional. In outline:
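Groups of 10 nonfasted male mice dosed orally with test compound (initial 100 mg/kg) or vehicle (distilled H2O or 0.5% methocel). Active compounds retested at lower doses, 10 mice/dose, for dose response. ED50 by Berkson's method.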

For assay [5], the species on record is Rattus norvegicus. Kind of assay: Compound was tested for inhibition of hexobarbatial potentiation in rat. The format is functional. The method, boiled down: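 Hexobarbital sodium (40 mg/kg, ip) was given to nonfasted male rats 15, 30, 60 or 120 min after test drug, or 15 min after vehicle (distilled H2O or 0.5% methocel). Loss of righting reflex of 1-min duration was scored over about 10–15 min. Dose response at peak-effect time used 10 rats/dose; ED50 and fiducial limits by Berkson.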

The species entered for assay [6] is Rattus norvegicus. Kind of assay: Compound was tested for inhibition of spontaneous motor activity in rat. Format: functional.
Assay [7] is filed under the species Rattus norvegicus. Nature of the assay: Compound was tested for its ability to induce catalepsy in rats. The format is functional. The method, boiled down:
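Catalepsy was induced in rats with orally dosed compound as a predictor of extrapyramidal liability. ED50 (mg/kg, po) with fiducial limits by Berkson's method.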

pIC50: −log10 of the molar value. Some results are limits rather than exact numbers.

Consider `Cl.O=C1CC2(CCCC2)CC(=O)N1CCCCN1CCN(c2nsc3ccccc23)CC1` [TIOSPIRONE HYDROCHLORIDE], for which the IC50 in assay [1] is given as more than 1000 nM. The pIC50 in assay [2] was less than 6.00; in assay [3], 6.85. Moreover, the ED50 was found to be 12.5 mg/kg in assay [4], 6.7 mg/kg in assay [5], 8.4 mg/kg in assay [6] and 84.4 mg/kg in assay [7].

The record behind these values is ChEMBL document CHEMBL1123413, “Synthesis and biological evaluation of 1-(1,2-benzisothiazol-3-yl)- and (1,2-benzisoxazol-3-yl)piperazine derivatives as potential antipsychotic agents” (J Med Chem, 1986).
